# High-throughput results (PubChem BioAssay)
# T cell HTS: T cell immune modulators affecting CD8 T cell-vesicle binding. 2C CD8+ T cell-vesicle binding, flow cytometry; active compounds read low. response (vesicle binding), % at 7 µM. 330,000 tested, 0.068% active;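 active = response, share of CD8 T cells binding vesicles, and their 90th percentile fluorescence all below set limits, cut at about 80% in these data, passing the limit was not always enough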;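 also: values below 100% mean blocked vesicle binding to the CD8+ T cells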
#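 Assay system: 2C TCR transgenic mouse naive CD8+ T cells, MACS-purified | Read-out: CD8+ gate FL2 mean fluorescence as % of same-row positive control | Signal: High-throughput flow cytometry with anti-B7-1 and anti-CD8 staining | Timing: Binding step 1.5 h, 37 °C, antibody labelling 20 min, ice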
# Pemphigus Ab inh: blocks pemphigus antibody binding to human desmoglein-3 | DSG3-coupled beads, scFv-anti-DSG3-GFP binding, flow cytometry; active compounds read low | AID 588358 | 310,000 tested, 0.48% active | binding (percent of control), % at 10 µM;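 active = binding more than 3 SD below its plate's average and above zero; inconclusive = below that plate limit but binding exactly zero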;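 also: hits lower antibody fragment binding to DSG3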
# CHT allo act: human CHT allosteric activation | 310,000 tested, 0.49% active | CHT-expressing cells, membrane potential dye, choline EC20; active compounds read high; LV-AA mutant CHT in HEK293 cells | Q9GZV3 | B-score at 10 µM | AID 488977;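 active = initial fluorescence not abnormally high and integrated response B-score, plate-corrected, over 3 SD above library mean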
# CHT block: inhibits the human high affinity choline transporter; AID 488975; B-score at 10 µM; CHT-expressing cells, membrane potential dye, choline response; active compounds read low; 310,000 tested, 0.86% active; Q9GZV3;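 active = B-score over 3 SD under the library average, and starting fluorescence ratio not unusually high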;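 also: choline stimulus applied at its EC90 after an EC20 pre-addition; B-score computed on integrated fluorescence ratio after choline addition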
# GPR7 antagonist: antagonists of human GPR7 (neuropeptides B/W receptor 1); P48145; GPR7-expressing cells, fluorescence antagonist assay; inhibition, % at 4.4 µM; 290,000 tested, 1.1% active; AID 1861; in the data active = inhibition above about 16%, passing the limit was not always enough;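 also: cells stimulated with the agonist NPW; 0% = agonist with vehicle and 100% = vehicle without agonist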
# Target sequence (P48145 whole entry, looked up): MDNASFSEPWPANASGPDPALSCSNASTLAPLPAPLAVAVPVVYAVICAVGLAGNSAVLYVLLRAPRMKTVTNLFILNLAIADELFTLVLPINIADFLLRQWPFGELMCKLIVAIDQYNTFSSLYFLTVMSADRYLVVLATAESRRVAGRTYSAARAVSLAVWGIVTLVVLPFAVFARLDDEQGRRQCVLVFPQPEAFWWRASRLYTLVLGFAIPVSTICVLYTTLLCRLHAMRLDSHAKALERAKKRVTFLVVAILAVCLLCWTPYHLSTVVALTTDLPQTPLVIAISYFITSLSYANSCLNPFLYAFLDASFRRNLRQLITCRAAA
# p-CIP stab down: p/CIP protein destabilization; F442A p/CIP-EGFP cells, EGFP fluorescence, 16 h; decrease of EGFP signal, % at 10 µM; 290,000 tested, 0.01% active; AID 1984;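 active = EGFP signal decrease of at least 30% at 10 µM or well 3 SD below plate mean, unless failing retest; inactive = the rest, including hits failing retest or dose response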
# An asterisk follows results filed as active; i = inactive; ? = inconclusive; . = not tested or not shown. Hits are enriched below; roughly 2.3% of the tested compounds scored in any of these assays.
SMILES,T cell HTS,Pemphigus Ab inh,CHT allo act,CHT block,GPR7 antagonist,p-CIP stab down
CC1CCCC(NC(=O)CCNC(=O)c2ccc(Cl)cc2)C1C (centres undefined),354,99,i,i,.,.
CN(C1=NC(=O)C(CC(=O)O)S1)c1ccc(O)cc1 (centres undefined),230,23*,i,i,-11,-7
Oc1cc(-n2cccn2)c(O)cc1-n1cccn1,123,86,i,i,46*,-5
CN1Cc2c(N3CCOCC3)nc3sc(C(=O)c4ccc(Br)cc4)c(N)c3c2CC1(C)C,514,98,i,i,44*,-9
COC(=O)c1ccc(NS(=O)(=O)c2ccc3c(c2)n(C)c(=O)n3C)cc1,680,76*,i,i,-6,-14
CCOC(=O)/C(C#N)=C/c1c[nH]c2ccccc12,226,105,i,i,-7,-18
O=C1C(Cl)=C(Nc2ccc(O)cc2)C(=O)c2ccccc21,40,96,i,i,38*,-17
c1ccc2sc(N3CCOCC3)nc2c1,385,102,i,i,-10,2
O=C(/C=C/c1ccc(Br)cc1)c1ccco1,146,87,i,i,22*,-5
Oc1ccc(Cl)cc1Cc1cc(Cl)ccc1O,106,119,i,i,35*,-15
CCOC(=O)[C@@H]1CSCCS(=O)(=O)N1Cc1ccccc1Br,.,99,.,.,.,.
Cc1ccccc1C(=O)N1CCC(C(=O)NCCc2ccc(S(N)(=O)=O)cc2)CC1,189,.,i,i,-9,-3
Cc1ccc(S(=O)(=O)N2CCCC(C(=O)NCCc3ccc(Cl)cc3)C2)cc1 (centres undefined),.,95,.,.,.,.
O=C(COC(=O)c1cc(S(=O)(=O)N2CCCCC2)ccc1N1CCOCC1)c1ccccc1Cl,.,97,.,.,.,.
CN(C)Cc1cc(O)c(CN(C)C)cc1O,505,92*,i,i,-7,-4
O=C1OCC/C1=C1/NCCNC1=O,.,98,.,.,.,.
COc1cccc(NC(=O)NCCc2ccc(Cl)cc2)c1,322,104,i,i,-18,9
O=C(C1CCC1)N1CCN(c2ccnc3cc(Cl)ccc23)CC1,256,112,i,i,5,-10
CCOC(=O)N1CCN(C(=O)c2ccc3c(c2)N(Cc2ccc(F)cc2)CCS3)CC1,370,103,i,-5.2*,17,-7
COc1ccc(C(CC(=O)N2CCOCC2)c2c(OC)cc(OC)c3c(-c4ccccc4)cc(=O)oc23)cc1 (centres undefined),174,105,i,i,.,-19
COc1cc(/C=C2/C(=N)N3C(SC)=NSC3=NC2=O)ccc1OC(=O)c1ccco1,382,107,i,-6.5*,-7,-36
COc1ccc(NC(=O)Nc2c(O)ccc3ccccc23)cc1,39*,109,i,i,.,.
O=C(NCc1ccccc1)c1cccc(NC(=O)C2CC2)c1,.,105,.,.,.,.
C=C(C)Cn1c(C2CC(=O)N(Cc3ccccc3)C2)nc2ccccc21 (centres undefined),273,98,i,i,.,0
N#Cc1c(NC(=O)C2C3C=CC(C3)C2C(=O)O)sc2c1CCCCC2 (centres undefined),210,102,i,i,-2,-12
SMILES,T cell HTS,Pemphigus Ab inh,CHT allo act,CHT block,GPR7 antagonist,p-CIP stab down
Cc1coc2c(C)c3oc(=O)c(CCC(=O)N[C@H](C(=O)O)C(C)C)c(C)c3cc12,.,98,.,.,.,.
O=C(Nc1ccccc1)OCCCCCOC(=O)Nc1ccccc1,203,79*,i,i,-6,-8
CCN(CC)c1ccc(NC(=O)CCCCC(=O)Nc2ccc(N(CC)CC)cc2)cc1,i,88*,i,i,.,.
CCOc1cc(/C=N\NC(=O)c2ccc(C)nc2)ccc1OC(=O)c1ccc(F)cc1,487,66*,i,i,-11,-3
CC(C)C(c1nnnn1Cc1ccccc1)N1CCN(Cc2ccc3c(c2)OCO3)CC1 (centres undefined),691,.,i,i,0,4
O=C(Cc1ccc(Cl)cc1Cl)NC1CCCCCC1,194,24*,i,i,-5,-2
Cn1c(C(=O)OCC(=O)NCc2cccs2)cc2sccc21,.,40*,i,i,-8,-4
COCCN(C(=O)COC(=O)c1ccc2c(c1)OCO2)c1c(N)n(Cc2ccccc2)c(=O)[nH]c1=O,.,92,.,.,.,.
CCOc1cc(N(CC)CC)ccc1/C=C(/C#N)c1nc2ccccc2[nH]1,302,236,i,i,0,-610
COC(=O)C1CCCN1C(=O)c1cccs1 (centres undefined),186,110,i,i,-9,3
CC(=O)Nc1ccc2c(c1)c1ccccc1n2C(C)=O,125,94,i,i,5,-4
CC1CCN(S(=O)(=O)c2cccc(C(=O)N(Cc3ccccc3)c3ccccn3)c2)CC1,401,103,i,i,19*,4
CC(C)(C)c1ccc(Cn2c(=N)n(CC(O)c3ccco3)c3ccccc32)cc1 (centres undefined),433,107,i,-6.6*,24*,-22
CC(=O)Nc1nnc(CCS(=O)(=O)c2ccc(C)c(C)c2)s1,330,6.1*,i,i,-2,-12
O=C(COn1nnc2ccc(Cl)cc21)Nc1ccc(F)cc1,186,106,i,i,-4,-3
CC(C)(C)OC(=O)N1CCN(C(=O)c2ncn3c2c(=O)[nH]c2ccccc23)CC1,.,107,.,.,.,.
CCCC(=O)N(Cc1cc2cccc(C)c2[nH]c1=O)c1ccccc1OC,526,106,i,i,21*,-7
COc1ccc(C(=O)COC(=O)C2COc3ccccc3O2)c(OC)c1 (centres undefined),.,106,.,.,.,.
CCCOc1ccc(C(=O)CCC(=O)OCC(=O)Nc2cccc(S(N)(=O)=O)c2)cc1,.,105,.,.,.,.
COCCNC(=O)CSc1ncnc2sc(-c3ccccc3)cc12,234,103*,i,i,1,-1
Cc1ccc(C(=O)N/C(=C\c2ccco2)C(=O)N2CCOCC2)cc1C,231,119,i,i,-6,-7
Cc1cn([C@@H](CCCCNC(=O)OC(C)(C)C)C(=O)NCCCCCCCCCCC(=O)N2CCN(C(=O)OC(C)(C)C)CC2)nn1,385,99,i,-5.8*,.,.
Cc1cc(N2CCCC2)nc2ccc(NC(=S)NCCCN3CCC(C)CC3)cc12,331,86,i,-7.9*,-10,2
O=C1OCC2=C1C(c1ccc(F)cc1)c1cc3c(cc1N2)OCCO3 (centres undefined),.,.,.,.,19*,1
Cc1cn([C@H]2C[C@H](O)[C@@H](CNCc3ccc(F)c(N4CCOCC4)c3)O2)c(=O)[nH]c1=O,.,109,.,.,.,.
C[C@H](CO)N1C[C@H](C)[C@H](CN(C)Cc2cncnc2)Oc2ncc(C#CC3(O)CCCC3)cc2C1=O,.,93,.,.,.,.
Cc1nnc2ccc(-c3ccc(NS(=O)(=O)c4ccccc4)cc3)nn12,.,71*,.,.,.,.
